Laboratory results: ChEMBL document CHEMBL1148248, “Potentiation of cytotoxic drug activity in human tumour cell lines, by amine-substituted 2-arylbenzimidazole-4-carboxamide PARP-1 inhibitors” (Bioorg Med Chem Lett, 2004)

Assays:
LoVo [1] = test: Compound was evaluated for cytotoxic potentiation factor of topotecan in human LoVo cancer cell line at 0.4 uM concentration; assay type: functional
Procedure, shortened: (§1)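 Exponentially growing cells were exposed to increasing concentrations of cytotoxic drug (temozolomide or topotecan), alone or with PARP-1 inhibitor fixed at 0.4 µM. Drugs were added from DMSO stocks, giving 1% DMSO final. Growth was read by SRB assay and normalised to the 1% DMSO control or to inhibitor alone. PF50 is the ratio of drug GI50 alone to drug GI50 with inhibitor.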

A549 [2] = test: Cytotoxic potentiation factor of temoxolomide in human A549 tumor cell line at 0.4 uM concentration; assay type: functional; procedure, shortened: as §1
LoVo [3] = test: Cytotoxic potentiation factor of temoxolomide in human LoVo cancer cell line at 0.4 uM concentration; assay type: functional; procedure, shortened: as §1
[4] = target: Poly [ADP-ribose] polymerase 1 (Homo sapiens, UniProt P09874)
A549 [5] = test: Compound was evaluated for cytotoxic potentiation factor of topotecan in human A549 tumor cell line at 0.4 uM concentration; assay type: functional; procedure, shortened: as §1

Poly [ADP-ribose] polymerase 1, sequence (P09874 whole entry): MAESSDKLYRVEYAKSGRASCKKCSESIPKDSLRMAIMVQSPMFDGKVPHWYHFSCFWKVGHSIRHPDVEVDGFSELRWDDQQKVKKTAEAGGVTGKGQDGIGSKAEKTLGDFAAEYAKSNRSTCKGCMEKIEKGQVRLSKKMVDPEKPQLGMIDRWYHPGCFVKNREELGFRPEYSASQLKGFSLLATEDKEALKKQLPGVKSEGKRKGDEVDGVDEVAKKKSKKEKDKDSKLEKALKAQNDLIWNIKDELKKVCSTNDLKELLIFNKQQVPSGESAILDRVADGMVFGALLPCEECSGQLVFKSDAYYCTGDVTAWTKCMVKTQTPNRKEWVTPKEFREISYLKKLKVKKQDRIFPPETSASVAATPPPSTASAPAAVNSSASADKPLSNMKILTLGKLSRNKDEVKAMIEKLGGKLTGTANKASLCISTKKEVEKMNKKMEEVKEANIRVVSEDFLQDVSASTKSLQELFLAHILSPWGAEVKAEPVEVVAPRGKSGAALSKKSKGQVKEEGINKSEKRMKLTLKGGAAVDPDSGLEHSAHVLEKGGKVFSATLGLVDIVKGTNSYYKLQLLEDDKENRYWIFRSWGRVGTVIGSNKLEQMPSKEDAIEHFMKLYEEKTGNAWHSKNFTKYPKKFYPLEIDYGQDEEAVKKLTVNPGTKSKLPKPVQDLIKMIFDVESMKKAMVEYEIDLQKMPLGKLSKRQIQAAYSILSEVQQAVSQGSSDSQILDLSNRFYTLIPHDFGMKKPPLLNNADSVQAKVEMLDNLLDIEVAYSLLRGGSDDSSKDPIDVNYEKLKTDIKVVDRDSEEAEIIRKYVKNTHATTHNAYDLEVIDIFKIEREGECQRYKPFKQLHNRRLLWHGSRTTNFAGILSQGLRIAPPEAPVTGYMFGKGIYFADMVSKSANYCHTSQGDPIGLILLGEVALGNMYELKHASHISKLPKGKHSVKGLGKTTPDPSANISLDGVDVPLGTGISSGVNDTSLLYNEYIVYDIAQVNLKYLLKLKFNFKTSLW

Compound | Ki [4] [nM] | PF50 (LoVo [1]) | PF50 (A549 [2]) | PF50 (LoVo [3]) | PF50 (A549 [5])
NC(=O)c1cccc2[nH]c(-c3ccc(CN4CCCC4)cc3)nc12 | 5.9 | 1.5 | 1.5 | 5.2 | 1.8
CN1CCN(Cc2cccc(-c3nc4c(C(N)=O)cccc4[nH]3)c2)CC1 | 9.8 |  |  |  | 
NC(=O)c1cccc2[nH]c(-c3ccc(CN4CCCCC4)cc3)nc12 | 7.2 |  |  |  | 
NC(=O)c1cccc2[nH]c(-c3cccc(CN4CCOCC4)c3)nc12 | 31 |  |  |  | 
CN1CCN(Cc2ccc(-c3nc4c(C(N)=O)cccc4[nH]3)cc2)CC1 | 8.7 |  |  |  | 

More lines, main results first:

Ki [4] [nM] | Compound | PF50 (LoVo [1]) | PF50 (A549 [2]) | PF50 (LoVo [3]) | PF50 (A549 [5])
12 | NC(=O)c1cccc2[nH]c(-c3ccc(CN4CCOCC4)cc3)nc12 |  |  |  | 
4.5 | NC(=O)c1cccc2[nH]c(-c3ccc(CN(CCO)CCO)cc3)nc12 |  |  |  | 
10.2 | NC(=O)c1cccc2[nH]c(-c3cccc(CN4CCCC4)c3)nc12 | 1.1 |  | 1.7 | 
4.5 | CN(C)Cc1ccc(-c2nc3c(C(N)=O)cccc3[nH]2)cc1 | 1.7 | 1.6 | 4 | 1.9
272 | NC(=O)c1cccc2[nH]c(-c3cccc(CN(CCO)CCO)c3)nc12 |  | 1.1 |  | 1.1
5.6 | CN(C)Cc1cccc(-c2nc3c(C(N)=O)cccc3[nH]2)c1 | 1.4 |  | 1.7 | 
